Assay outcomes: PubChem BioAssay, several laboratories
HSF1 activator – HSF-1 activators, primary screen, NIH3T3-HGL cells, MG132 stress, luminescence, single point; AID 504408, 2011; activation, % at 9 µM; 1.7% of 300,000 active; NIH3T3-HGL HSF-1 luciferase reporter, 8 h; 100% = twice DMSO control signal;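 active means mean replicate activation of at least 50% with a set share of replicates each reaching 50%; inconclusive means only one of those two conditions met; inactive means mean below 50% and too few replicates reaching it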
Hsp70 activator – Hsp70 transcriptional activators, primary screen, cell-based, HeLa, Hsp70 promoter luciferase, luminescence, 10 µM | HeLa Hsp70 promoter luciferase reporter; scaled: vehicle 0, proteasome-inhibitor control 100% | activation, % at 10 µM | 0.04% of 200,000 active | AID 1203, 2008;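 active means activation above the mean across all tested compounds plus 3 SD, cutoff set per campaign, cut at about 5.5% in these data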
HSF1 inh – HSF1 inhibitors in luciferase reporter cells, primary screen, cell-based, NIH3T3, luminescence. NIH3T3-HGL HSE-luciferase, MG132-induced, luminescence 8 h; stronger effect = lower value. activity change, negative = inhibition, % at 7.5 µM (by protocol). 0.77% of 300,000 active;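 active means more than half of replicate wells show activity change below -50%, luminescence cut by over half; inconclusive means some wells, but at most half, below -50%; inactive means no replicate well below -50%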;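 further: luciferase reports HSF-1 transcriptional activity via heat shock element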
L major viab – Leishmania major promastigote growth inhibition, primary screen; Leishmania major promastigotes, resazurin fluorescence viability; inhibition, % at 10 µM; 9% of 200,000 active; AID 1063, 2008; in the data active means inhibition above about 50%;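 further: promastigotes grown with compound for 44 hours at 28 °C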
T cruzi inh – inhibitors of intracellular T. cruzi growth, primary screen, luminescence, NIH3T3 host cells; T. cruzi beta-gal in NIH3T3, 90 h; inhibition, % (test concentration not listed); 1.4% of 300,000 active;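 active means mean inhibition across valid replicates above about 55%, limit read from the data; inconclusive means mean below that limit but half or more replicates reach it; inactive means mean below it, under half of replicates reach it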;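 further: signal also drops with host cell toxicity which is not excluded here; higher percent means less beta-gal luminescence so fewer parasites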
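System: Mouse NIH/3T3 fibroblasts infected with β-gal-expressing T. cruzi Tulahuen C4 | Quantity: NIH/3T3 cells, 5,000 per well | Reagent: 5000 reporter trypomastigotes per well | Dosing: Compound pinned at 50 nL/well, DMSO | Schedule: 3 h host attachment, then at least 90 h co-culture | Detection: GalScreen luminescence, 60 min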
Hits are given with their value; – = inactive; ? = inconclusive; · = no result given; ! = not active in a repeat. Many of the other results were omitted from the sample, so hits are more common in it than they were.

SMILES	HSF1 activator	Hsp70 activator	HSF1 inh	L major viab	T cruzi inh
COc1cccc(CN2C(=O)c3cccc(N)c3C2=O)c1	–	–	–	–	–
CCCCCOc1ccc(C(=O)NC(CCC)C(=O)O)cc1 (stereo not given)	–	–	–	–	–
O=S(=O)(c1ccc(F)cc1)c1nc(-c2ccccc2F)oc1N1CCCCC1	–	–	–	–	71
O=c1c(-c2nc3ccccc3s2)cccn1Cc1ccc(Cl)c(Cl)c1	52.5	–	–	–	–
COC(=O)c1sc(NC(=O)CSc2nc3cccnc3n2C2CCCCC2)nc1C	–	–	–	60.8	–
CCN1CCN(c2cc(C)c3cc(NC(=O)c4ccccc4F)ccc3n2)CC1	·	–	·	51	·
Cn1cc(S(=O)(=O)NC2CCCCC2)c(=O)n(C)c1=O	–	·	–	·	–
O=C(O)C1CN(C(=O)c2cccc(Br)c2)C1	–	–	–	–	–
Cc1cc(C)cc(NC(=S)N(Cc2ccc(Cl)cc2)Cc2ccc(C(=O)O)cc2)c1	–	–	–	–	–
COc1cc2nc(NCCCN3CCN(C)CC3)n3nc(-c4ccccc4)nc3c2cc1OC	–	–	–	101	62
Cc1ccc(N=Nc2[nH]c3ccccc3c2O)cc1	·	–	·	–	–
CC(=O)C[C@H]1c2cc(F)ccc2S(=O)(=O)N1c1ccc(N(C)C)cc1	–	·	-62	·	–
Cc1ccc(NC(=O)CN2CCC(NC(=O)Cc3ccccc3)CC2)c(C)c1	–	–	–	70	–
Cc1cc(C)cc(CC(Cc2nc3ccccc3[nH]2)c2nc3ccccc3[nH]2)c1 (stereo not given)	–	–	–	91.2	–
COc1cccc(N2CCN(c3ccc4nnc(CCC(=O)Nc5cccc(C(C)=O)c5)n4n3)CC2)c1	–	·	–	·	–
Cc1nc2ccccc2c2c1C(=O)NC2=O	–	·	–	·	–
O=C(NC(=S)NCCCN1CCOCC1)c1ccc([N+](=O)[O-])cc1	–	–	–	53	–
Clc1ccc(-c2csc(Nc3ccccc3)[n+]2Cc2ccco2)c(Cl)c1	92	–	–	–	–
C=CCn1c(SCC(=O)NC2CC2)nc2sc(CC)cc2c1=O	–	–	–	58	–
O=C(CSc1nnc(-c2ccc(C(F)(F)F)cn2)s1)c1ccccc1	–	·	–	·	–
CC1CCN(C(=O)CCS(=O)(=O)c2cc3c(cc2Cl)NC(=O)CO3)CC1	–	·	–	·	–
Cc1ccc(Cl)cc1NC(=S)NN	–	·	–	·	–
O=C(COc1ccc2c(c1)OCO2)Nc1nccs1	–	·	–	·	–
CC(/C=N/NC(=O)c1cccs1)=C\c1ccccc1	–	–	–	–	–
O/C(=C\c1nc2ccccc2nc1/C=C(\O)c1ccccc1)c1ccccc1	–	–	–	98	–
SMILES	HSF1 activator	Hsp70 activator	HSF1 inh	L major viab	T cruzi inh
COC(=O)c1ccc(-c2ccc(Cl)cc2)nc1C	–	–	–	–	–
COc1ccc(-n2c(=O)c3ccccc3c3ccccc3c2=O)cc1	–	–	–	–	–
COc1ccc(C(=O)NCC2CCCO2)cc1OC (stereo not given)	–	·	–	·	–
O=C(/C=C/c1cccs1)Nc1ccncc1	–	–	–	–	–
CCOCCOC(=O)c1ccc(-n2cncn2)nc1	–	–	-85.9	–	–
COc1ccc(-c2csc3nc(-c4ccc(C)cc4)oc(=O)c23)cc1OC	–	–	–	–	–
CSc1nnnn1-c1c(C)cccc1C	–	·	–	·	–
COC(=O)CSc1nc(N)c2c3c(sc2n1)C(c1ccccc1)SC(c1ccccc1)C3 (stereo not given)	–	–	–	85	–
Oc1cc(-c2ccccc2)c2ccccc2c1	157.1	–	–	–	–
Clc1ccc(Sc2oc(/C=N/n3cnnc3)cc2Br)cc1	·	–	·	71.0	–
COC(=O)c1c(NC(=O)CSc2nnc3ccccn23)sc2c1CCC2	–	–	–	56	–
CC(C)CCN1CC(=O)N2[C@@H](Cc3c([nH]c4ccccc34)C2(C)C)C1=O	–	·	–	·	–
Cc1cccc(NC(=S)NC(NC(=O)OCc2ccccc2)C(Cl)(Cl)Cl)c1 (stereo not given)	–	–	–	–	57
CCOc1ccc(NC(=O)NC(=O)N(C(C)C)S(C)(=O)=O)cc1	–	–	–	–	–
COc1ccc(/C=N/NC(=O)c2ccccc2F)cc1CN1CCN(c2ccc(F)cc2)CC1	·	–	·	67	·
CCN(CCCNC(=O)COc1cc(=O)n(CC)c2ccccc12)Cc1ccccc1	–	–	–	–	–
CCOCc1c(C(=O)NC2=Nc3ccccc3NC(CC)=C2C(=O)OCC)oc2ccccc12	–	–	–	–	56.1
Cc1ccc2c(c1)C(=O)CC1(CCCC1)O2	–	·	–	·	–
Cc1ccnc(NS(=O)(=O)c2ccc(NC(=O)COc3ccccc3)cc2)n1	–	–	-87.9	–	–
Nc1[nH]n2c(=O)c3c(nc2c1N=Nc1ccc(Cl)cc1)CCCC3	–	–	–	79	–
Cc1ccc(C(=O)NCCS(=O)(=O)N2CCN(c3ccccc3F)CC2)cc1[N+](=O)[O-]	–	·	–	·	–
COc1ccc(-c2nc(C#N)c(NCc3cccnc3)o2)cc1OC	–	–	–	96	64
O=C(CC(SCCO)c1ccc2c(c1)OCO2)c1cccs1 (stereo not given)	–	–	–	72.9	–
O=S(=O)(Cc1noc(-c2ccc(Cl)cc2)n1)Cc1ccco1	–	·	–	·	–
COc1cc2c(cc1OC)C(C)N(S(=O)(=O)c1cccs1)CC2 (stereo not given)	–	·	–	·	–
SMILES	HSF1 activator	Hsp70 activator	HSF1 inh	L major viab	T cruzi inh
Cn1c(CCC(=O)OCC(=O)Nc2ccc(Oc3ccccc3)cc2)nc(=O)c2ccccc21	55	–	–	–	–
COc1ccccc1NC(=O)c1cc2c(=O)n(C)c3ccccc3c2n1C	–	·	–	·	–
O=C(NCCCN1CCOCC1)c1cc(Cl)ccc1[N+](=O)[O-]	–	–	–	–	–
Cc1[nH]c2ccccc2c1C(=O)C(C)OC(=O)c1ccccc1NCCO (stereo not given)	–	·	–	·	–
Cc1ccccc1N=C/C=C1\N(C)c2ccccc2C1(C)C	–	–	–	96.7	–
CCOC(=O)N1CCC(N2CCN(S(=O)(=O)c3ccc(C)cc3)CC2)CC1	–	–	–	85	–
COc1ccc(-n2c(SCC(=O)Nc3ccc4c(c3)OCO4)nc3c(c2=O)SCC3)cc1	–	–	–	–	–
Cc1ccc(C(=O)/C=C/c2ccc(F)cc2)o1	–	–	–	98	–
COC(=O)C1=C(C)N(C)C(C)=C(C(=O)OC)C1c1ccc(F)c(Br)c1	–	–	–	76	–
COc1cnc(-c2ccccn2)nc1Sc1cccc(Cl)c1	–	–	–	100	–
O=C(/C=C/c1ccc2c(c1)OCO2)Nc1ccc(Cl)cn1	85	–	–	–	–
